High-throughput results deposited in PubChem by The Scripps Research Institute Molecular Screening Center.
An excerpt weighted towards active compounds, which were near 2.3% of everything screened.
OXTR ag: human OXTR agonists, primary screen, fluorescence, CHO-OTR cells, Fluo-8 calcium. Oxytocin receptor (Homo sapiens), P30559. Fluo-8 calcium fluorescence; normalized: DMSO 0%, oxytocin 100%. activation, % at 3 µM. 0.32% of 320,000 active. AID 2435, 2010;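 active means activation above the mean of all tested compounds plus 3 SD, cutoff set per screening run, cut at about 20% in these data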;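 further: peak over basal fluorescence ratio from a 100 s FLIPR kinetic read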
Target sequence (P30559 whole entry, looked up): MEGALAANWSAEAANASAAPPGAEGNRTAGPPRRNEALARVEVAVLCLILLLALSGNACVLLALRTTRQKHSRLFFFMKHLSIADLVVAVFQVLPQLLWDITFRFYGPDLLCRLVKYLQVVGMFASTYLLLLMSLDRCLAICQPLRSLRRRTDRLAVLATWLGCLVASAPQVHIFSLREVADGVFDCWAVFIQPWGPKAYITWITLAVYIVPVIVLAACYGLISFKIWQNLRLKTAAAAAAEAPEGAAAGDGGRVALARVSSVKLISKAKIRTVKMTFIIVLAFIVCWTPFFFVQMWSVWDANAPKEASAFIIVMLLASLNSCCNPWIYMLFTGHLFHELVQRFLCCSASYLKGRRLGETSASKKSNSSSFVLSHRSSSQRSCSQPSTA
OXTR potentiator: human OXTR potentiators, primary screen, fluorescence, CHO-OTR cells, Fluo-8 calcium; 0.061% of 320,000 active; Fluo-8 calcium fluorescence, potentiator mode; 0% = oxytocin EC15, 100% = EC100; activation, % at 3 µM; Oxytocin receptor (Homo sapiens), P30559;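 active means activation above that plate's cutoff, the mean activation of tested compounds plus 3 SD, cut at about 6.6% in these data, passing the limit was not always enough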;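 further: 100% uses oxytocin at 75 nM as the full agonist control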
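Assay system: CHO-OTR cells, human receptor / Also added: oxytocin at about EC15, sub-maximal agonist stimulus / Dosing: single dose, 3.0 µM nominal final compound concentration / Incubation: 6 min pre-incubation, 100 s read / Technique: Fluo-8 calcium dye fluorescence / Read-out: % activation vs EC15 and EC100 oxytocin / Benchmarks: EC15 oxytocin low, 75 nM oxytocin high / Replicates: singlicate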
TAAR1 antagonist: human TAAR1 antagonists, primary screen, Fluo-8 calcium fluorescence, CHO RD-HGA16 cells; Trace amine-associated receptor 1 (Homo sapiens), Q96RJ0; antagonist; inhibition, % at 3 µM; 1.5% of 360,000 active;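 active means inhibition above a per-plate cutoff, the mean inhibition of test compounds on that plate plus 3 SD, cut at about 49% in these data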;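 further: 0% = DMSO plus EC80 beta-PEA response and 100% = DMSO alone without agonist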
Target sequence (Q96RJ0 whole entry, looked up): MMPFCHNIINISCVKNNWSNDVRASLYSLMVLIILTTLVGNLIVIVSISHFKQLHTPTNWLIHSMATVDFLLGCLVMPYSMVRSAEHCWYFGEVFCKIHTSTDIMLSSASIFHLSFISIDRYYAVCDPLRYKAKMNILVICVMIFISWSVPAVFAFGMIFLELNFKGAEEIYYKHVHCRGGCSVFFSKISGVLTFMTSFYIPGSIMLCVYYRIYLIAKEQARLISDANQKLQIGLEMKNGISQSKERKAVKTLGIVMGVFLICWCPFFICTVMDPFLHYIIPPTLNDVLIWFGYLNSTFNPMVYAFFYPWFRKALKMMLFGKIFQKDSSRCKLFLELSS
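System: RD-HGA16 CHO cells with stable hTAAR1 and Gα16 | Probe or stimulus: EC80 β-phenethylamine stimulus | Dosing: 3 µM, single point | Times: Dye loading 75 min at 37 °C, then 30 min room temperature | Measured by: Fluo-8 calcium-sensitive fluorescence | Read-out basis: % inhibition of agonist calcium response | Replicates: n of 1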
V1aR counter: agonists of human V1a receptor, primary screen, counter-screen for OXTR agonist project, fluorescence, CHO-V1R cells; activation, % at 3 µM; Vasopressin V1a receptor (Homo sapiens), P37288; AID 2797, 2010; Fluo-8 calcium fluorescence, agonist mode; 0% DMSO, 100% 3 nM vasopressin; 0.25% of 320,000 active;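 active means activation above the mean activation of all tested compounds plus 3 SD, per screening run, cut at about 20% in these data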;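 further: signal is peak over basal fluorescence ratio across a 100 second FLIPR read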
TAAR1 agonist: human TAAR1 agonists, primary screen, Fluo-8 calcium fluorescence, CHO RD-HGA16 cells. vehicle wells 0%, saturating PEA agonist 100%. activation, % at 3 µM. 0.99% of 360,000 active;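 active means activation above the mean activation of all test compounds in the run plus 3 SD, cut at about 38% in these data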
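System: CHO-derived RD-HGA16 cells with stable Gα16 and human TAAR1. Times: 17-24 h plating, Fluo-8 75 min 37 °C, 30 min RT. Measured by: calcium-sensitive Fluo-8 signal, excitation 470-495, emission 515-575 nm. Read-out basis: % activation relative to PEA EC100 response. Control set: DMSO and PEA EC100. Repeats: no replicates (n 1).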
The depositor's hits bear a star; nt = not tested or not shown.

SMILES	OXTR ag	OXTR potentiator	TAAR1 antagonist	V1aR counter	TAAR1 agonist
O=[N+]([O-])c1ccc2nc(-c3ccc(Cl)cc3)n(OCc3ccccc3)c2c1	0.3	-8.7	18.2	2.0	38.5*
CC(C)CN(Cc1c(O)ccc2ccccc12)CC(C)C	1.0	-3.8	-1.0	0.5	6.6
COc1cccc(CN2CCC(C(=O)Nc3ccc(-c4cccc(C)c4)cc3)CC2)c1O	12.4	-12.2	12.4	6.1	37.9*
CC(=O)N1Cc2cc(C(=O)NCC(F)(F)F)nc(-c3cccc(-c4cc5ccccc5o4)c3)c2[C@@H]1CCO	nt	nt	-20.8	nt	2.2
CCOC(=O)C1CCCN(C(=O)Cc2ccc(C)cc2)C1 (stereo not drawn)	-1.6	-11.2	9.9	0.1	4.6
COc1ccc(-c2csc(NCCc3nc4cc(Cl)c(Cl)cc4n3CCCO)n2)cc1	1.8	-13.1	55.5*	0.1	9.5
COCCNC(=O)Cn1nc(-c2ccccc2C)ccc1=O	-0.5	-9.7	-18.1	0.4	12.2
CC(C)CN(C(=O)COc1cccc(-n2cnnn2)c1)C1CCS(=O)(=O)C1 (stereo not drawn)	0.7	0.2	-2.5	0.3	0.3
COc1ccc(-c2cnc(SCC(=O)Nc3ccc4c(c3)OCO4)n2Cc2ccco2)cc1	nt	nt	51.1*	nt	12.4
Cc1ccc(C(=O)NC(=S)NNC(=O)c2ccccc2[N+](=O)[O-])cc1	2.1	-6.7	3.2	1.1	37.8*
Cc1cc(SCC(=O)NCCC2=CCCCC2)nc2ccccc12	-1.9	-2.8	-2.5	0.2	19.4
Cc1cccc(Cl)c1NC(=O)NCCCN1CCOCC1	nt	nt	-3.3	nt	-0.3
Cc1ccnc(NC(=O)C2CCN(S(=O)(=O)c3ccc(Cl)c(C(F)(F)F)c3)CC2)c1	-0.7	0.3	-37.1	-0.5	1.1
COc1cccc(CN2CCC2(C)C(=O)Nc2cnc3ccccc3c2)c1F (stereo not drawn)	nt	nt	53.0*	nt	2.4
COc1ccccc1NC(=O)N1CCc2[nH]c3ccc(F)cc3c2C1	2.1	-16.9	-9.8	2.1	42.9*
C=CCSc1nc(C)c(CC=C)c(=O)[nH]1	-0.4	-3.6	-12.6	0.5	9.2
CC(C)(C)NC(=O)CSc1nc2cccnc2n1C1CCCCC1	-2.6	10.0	2.8	-1.2	1.8
CCN(CC)S(=O)(=O)c1ccc2oc(SCC(=O)NC3CC3)nc2c1	0.5	-1.6	4.2	0.2	0.8
Cc1c(C(=O)NCC2COc3ccccc3O2)oc2ccc(S(=O)(=O)N3CCOCC3)cc12 (stereo not drawn)	8.2	-9.2	58.1*	6.2	33.3
O=C(CCN1C(=O)C2CC=CCC2C1=O)Nc1nc(-c2ccc(F)c(F)c2)cs1 (stereo not drawn)	7.7	-9.8	60.3*	11.0	31.0
O=C1C2C3C=CC(C4CC34)C2C(=O)N1/N=C/c1ccc(-c2ccc(Cl)cc2[N+](=O)[O-])o1 (stereo not drawn)	0.2	-15.2	52.3*	0.5	12.4
O=C(CCc1nc(-c2cccs2)no1)Nc1cnc2ccccc2c1	9.7	-16.5	-15.4	9.8	42.0*
C=CCCC1CN(Cc2ccc(OC)cc2)S(=O)(=O)c2c(Oc3ccc(F)cc3OC)cccc2O1 (stereo not drawn)	nt	nt	-14.6	nt	5.5
C=CC[C@H](CC(=O)N(CCO)Cc1ccccc1)C(=O)N[C@H](COC(=O)[C@@H](CC=C)Cc1ccc(F)cc1)C(C)(C)C	-1.4	-1.0	50.7*	-0.4	9.6
CCCCCC[n+]1ccccc1/C=C/c1ccc(N(C)C)cc1	nt	nt	70.1*	nt	30.0
SMILES	OXTR ag	OXTR potentiator	TAAR1 antagonist	V1aR counter	TAAR1 agonist
COc1ccc(NC(=O)C[C@H]2C(=O)N(Cc3ccccc3)C[C@@H]2c2ccc(OC)cc2)cc1	nt	nt	-8.2	nt	1.2
O=C1N/C(=N\S(=O)(=O)Cc2ccccc2)S/C1=C/c1cc([N+](=O)[O-])ccc1O	43.1*	-13.5	72.2*	62.6*	57.4*
COC(=O)[C@@H](CC(C)C)NS(=O)(=O)N(Cc1ccccc1)[C@@H](CC(C)C)C(=O)OC	-0.6	-7.2	50.3*	-0.8	8.6
CCN(CC)S(=O)(=O)c1ccc2c3c(cccc13)C(=O)N2	-0.1	-5.0	-21.5	-0.1	0.4
CCCCOc1ccc(C(=O)NNC(=S)NC(=O)CC)cc1	-1.5	3.8	nt	-0.3	nt
O=S(=O)(c1cccc(-c2csc(N/N=C/c3ccco3)n2)c1)N1CCOCC1	0.3	0.0	60.4*	0.6	11.8
CCOC(=O)CC1C(=O)NCCN1C(=O)c1ccc(F)cc1F (stereo not drawn)	0.3	0.5	-7.3	1.3	14.3
O=C(O)C1C2C=CC(C2)C1C(=O)NCCc1ccncc1 (stereo not drawn)	-0.6	-9.5	-2.5	0.2	35.6
C=CCC[C@@H](Cc1ccc(F)cc1)C(=O)OC[C@@H](Cc1c[nH]c2ccccc12)NC(=O)[C@H](CC=C)CC(=O)N(CCO)Cc1ccccc1	0.6	-9.3	60.3*	-0.6	4.9
NC(=Nc1ccc(Cl)cc1)c1ccccc1	8.6	-7.0	16.7	9.4	43.3*
OC(COCc1ccccc1)CN1CCCCC1 (stereo not drawn)	1.2	0.2	5.8	1.2	1.1
O=C(CNS(=O)(=O)c1cccc(Cl)c1)Nc1ccc(-c2nc3ccccc3s2)cc1	-0.4	-6.0	3.6	2.0	3.8
Nc1nc(SCC(=O)Nc2ccccc2)[nH]c(=O)c1-c1ccccc1	-0.2	-2.0	-1.9	-1.0	6.3
COc1ccc(Nc2nnc(SCC(=O)N(CC(C)C)C3CCS(=O)(=O)C3)s2)cc1 (stereo not drawn)	nt	nt	-14.7	nt	0.6
CN(C)S(=O)(=O)c1cccc(NC(=O)c2ccc(COc3ccccc3)cc2)c1	12.7	-15.1	76.9*	14.2	15.0
Cc1cc(C(=O)N/N=C/c2ccc(OC(=O)c3ccccc3Br)cc2)n[nH]1	2.1	2.6	54.0*	4.4	12.6
O=C(COC(=O)/C=C/c1ccc(F)cc1)NC1CCS(=O)(=O)C1 (stereo not drawn)	nt	nt	3.1	nt	0.9
COc1ccc(C(C(=O)NCc2ccccc2)N(Cc2ccco2)C(=O)c2cnccn2)cc1 (stereo not drawn)	2.2	-9.2	53.4*	0.3	14.6
